From ChEMBL document CHEMBL1148752, “Dopamine/serotonin receptor ligands. 16.(1) Expanding dibenz[d,g]azecines to 11- and 12-membered homologues. Interaction with dopamine D(1)-D(5) receptors” (J Med Chem, 2007)
pKi: −log10 of the molar value.

Assays:
[1] = molecular target: D(1B) dopamine receptor (Homo sapiens, UniProt P21918); test: Displacement of [3H]SCH 23390 from human dopamine D5 receptor expressed in HEK293 cells; type: cell-based
[2] = molecular target: D(1A) dopamine receptor (Homo sapiens, UniProt P21728); test: Displacement of [3H]SCH 23390 from human dopamine D1 receptor
Chain of D(1A) dopamine receptor (P21728 whole entry): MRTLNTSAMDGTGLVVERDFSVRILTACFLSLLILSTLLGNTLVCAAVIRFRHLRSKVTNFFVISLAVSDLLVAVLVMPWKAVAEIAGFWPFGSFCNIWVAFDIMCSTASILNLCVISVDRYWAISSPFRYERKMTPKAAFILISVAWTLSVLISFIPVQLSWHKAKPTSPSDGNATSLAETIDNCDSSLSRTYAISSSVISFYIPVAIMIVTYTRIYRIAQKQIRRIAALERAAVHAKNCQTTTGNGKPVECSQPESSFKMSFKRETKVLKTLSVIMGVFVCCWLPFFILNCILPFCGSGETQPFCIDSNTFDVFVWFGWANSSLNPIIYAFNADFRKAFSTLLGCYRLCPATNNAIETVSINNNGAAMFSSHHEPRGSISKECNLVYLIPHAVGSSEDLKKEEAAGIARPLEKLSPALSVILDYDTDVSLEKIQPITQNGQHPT
Method in brief: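 Competition binding at cloned human receptors of the D1 family with [3H]SCH 23390 as radioligand; test ligand displacement expressed as Ki.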

[3] = molecular target: D(2) dopamine receptor (Homo sapiens, UniProt P14416); test: Displacement of [3H]spiperone from human dopamine D2L receptor expressed in HEK293 cells; type: cell-based
Chain of D(2) dopamine receptor (P14416 whole entry): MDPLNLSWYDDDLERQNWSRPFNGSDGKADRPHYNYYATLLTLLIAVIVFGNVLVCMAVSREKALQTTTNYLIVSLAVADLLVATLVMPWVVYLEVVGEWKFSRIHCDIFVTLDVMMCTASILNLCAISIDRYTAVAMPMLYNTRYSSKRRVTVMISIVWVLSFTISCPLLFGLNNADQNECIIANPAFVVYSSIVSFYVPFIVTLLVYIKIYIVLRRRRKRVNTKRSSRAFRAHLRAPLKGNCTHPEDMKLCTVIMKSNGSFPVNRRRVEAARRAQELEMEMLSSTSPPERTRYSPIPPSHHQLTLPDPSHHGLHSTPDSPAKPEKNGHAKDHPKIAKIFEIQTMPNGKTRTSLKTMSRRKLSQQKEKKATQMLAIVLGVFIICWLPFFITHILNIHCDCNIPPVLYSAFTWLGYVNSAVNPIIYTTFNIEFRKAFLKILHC
Method in brief: (§1)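 Competition binding at cloned human receptors of the D2 family with [3H]spiperone as radioligand; test ligand displacement expressed as Ki.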

[4] = molecular target: D(3) dopamine receptor (Homo sapiens, UniProt P35462); test: Displacement of [3H]spiperone from human dopamine D3 receptor expressed in CHO cells; type: cell-based; method in brief: as §1
Chain of D(3) dopamine receptor (P35462 whole entry): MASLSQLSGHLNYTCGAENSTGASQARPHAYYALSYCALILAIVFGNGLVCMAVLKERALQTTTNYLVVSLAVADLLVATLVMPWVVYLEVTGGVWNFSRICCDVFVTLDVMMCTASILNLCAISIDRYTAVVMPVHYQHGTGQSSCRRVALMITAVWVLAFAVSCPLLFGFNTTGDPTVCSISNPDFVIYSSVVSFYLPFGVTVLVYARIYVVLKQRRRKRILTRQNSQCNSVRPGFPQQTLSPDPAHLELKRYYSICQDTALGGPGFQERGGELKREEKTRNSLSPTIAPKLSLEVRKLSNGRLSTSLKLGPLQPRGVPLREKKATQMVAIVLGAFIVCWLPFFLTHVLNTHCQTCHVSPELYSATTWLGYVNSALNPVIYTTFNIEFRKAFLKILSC

[5] = molecular target: T1, D(4) dopamine receptor (Homo sapiens, UniProt P21917); test: Displacement of [3H]spiperone from human dopamine D4.4 receptor expressed in CHO cells; type: cell-based; method in brief: as §1
T1 sequence (P21917 whole entry): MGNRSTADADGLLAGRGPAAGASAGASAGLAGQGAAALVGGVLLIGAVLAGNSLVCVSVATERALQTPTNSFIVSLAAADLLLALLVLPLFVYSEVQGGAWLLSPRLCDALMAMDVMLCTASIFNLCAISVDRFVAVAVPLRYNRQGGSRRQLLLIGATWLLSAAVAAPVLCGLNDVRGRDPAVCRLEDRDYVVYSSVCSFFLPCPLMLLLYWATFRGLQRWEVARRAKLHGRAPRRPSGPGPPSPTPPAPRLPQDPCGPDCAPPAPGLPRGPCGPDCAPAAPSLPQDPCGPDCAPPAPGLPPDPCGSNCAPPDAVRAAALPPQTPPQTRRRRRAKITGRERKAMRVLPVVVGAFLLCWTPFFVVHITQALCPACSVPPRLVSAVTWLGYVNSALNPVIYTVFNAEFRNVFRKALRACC

Chain of D(1B) dopamine receptor (P21918 whole entry): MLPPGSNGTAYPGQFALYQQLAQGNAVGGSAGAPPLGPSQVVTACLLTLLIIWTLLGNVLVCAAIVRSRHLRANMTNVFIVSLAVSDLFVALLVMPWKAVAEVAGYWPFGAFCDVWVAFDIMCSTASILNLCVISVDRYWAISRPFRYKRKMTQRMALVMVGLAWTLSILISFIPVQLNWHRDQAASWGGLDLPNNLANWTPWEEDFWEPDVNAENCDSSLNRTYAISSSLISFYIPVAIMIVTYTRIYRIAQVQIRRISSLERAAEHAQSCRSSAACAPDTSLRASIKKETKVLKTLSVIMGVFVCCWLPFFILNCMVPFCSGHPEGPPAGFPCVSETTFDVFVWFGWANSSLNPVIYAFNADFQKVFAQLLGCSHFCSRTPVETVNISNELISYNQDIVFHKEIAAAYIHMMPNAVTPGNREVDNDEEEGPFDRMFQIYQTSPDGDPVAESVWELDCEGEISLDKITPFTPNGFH

SMILES	pKi [1]	pKi [2]	pKi [3]	pKi [4]	pKi [5]
COc1ccc2c(c1)Cc1ccccc1CCCN(C)CC2	7.12	6.86	5.86	4.62	5.56
CN1CCCc2ccccc2Cc2ccc(O)cc2CCC1	7.02	7.08	6.42	5.40	6.37
COc1cc2c(cc1Cl)CCN1CCCc3ccccc3C21 (stereo unspecified)	< 5.00	< 5.00	< 5.00	< 5.00	< 5.00
Oc1ccc2c(c1)CCCNCCc1ccccc1C2	6.50	6.54	6.07	5.16	5.37
COc1ccc(CCN2CCCc3ccccc3C2)cc1Cl	< 5.00	< 5.00	< 5.00	< 5.00	< 5.00
COc1cc2c(cc1OC)Cc1ccccc1CCCN(C)CC2	6.29	6.24	5.99	4.83	5.30
COc1ccc2c(c1)CCCN1CCCc3ccccc3C21 (stereo unspecified)	< 5.00	< 5.00	< 5.00	< 5.00	< 5.00

These reach a higher pKi [1]. Values come first.

pKi [1]	pKi [2]	pKi [3]	pKi [4]	pKi [5]	SMILES
8.01	8.49	7.13	7.00	7.22	CN1CCCc2ccccc2Cc2ccc(O)cc2CC1
7.28	7.63	6.76	5.87	5.54	COc1ccc2c(c1)CCCN(C)CCCc1ccccc1C2
8.34	7.73	7.06	6.29	6.57	COc1ccc2c(c1)CCN(C)CCCc1ccccc1C2
7.27					COc1ccc2c(c1)CCN(C)CCc1ccccc1C2
7.77	7.86	6.29	5.21	5.65	CN1CCCc2cc(O)ccc2Cc2ccccc2CC1
7.26	7.53	7.60	5.50	5.96	COc1ccc2c(c1)CCCN(C)CCc1ccccc1C2
7.16	7.15	7.20	6.11	5.43	CN1CCCc2ccccc2Cc2cc(O)ccc2CC1
